Activity calls are given as the source filed them. The rule behind the calls is not given here.
How the values were obtained:
MGC-803 [1] = assay: Induction of apoptosis in human MGC803 cells assessed as caspase-3 activation at 5 uM after 24 hrs by FITC-DEVD-FMK probe-based flow cytometric analysis (reference value: 1.8%); type: functional
Procedure, shortened: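 Treated and control MGC-803 cells (5 µM, 24 h) harvested at 1 × 10⁶ cells/mL in RPMI 1640 + 10% FCS. Incubated with FITC-DEVD-FMK for 1 h at 37 °C, 5% CO₂, then analysed by flow cytometry with 488 nm excitation. Given as percent change versus untreated control.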

[2] = tested on: Cellular tumor antigen p53 (Homo sapiens), P04637 [UNDEFINED MUTATION]; assay: Inhibition of P53 mutant in human MGC803 cells assessed as AIF release from mitochondria and translocation to nucleus at 1 to 10 uM after 48 hrs by immunostaining assay; type: cell-based; conditions: MGC-803
Cellular tumor antigen p53 (Homo sapiens), P04637 [UNDEFINED MUTATION], sequence (P04637 whole entry, looked up, stated change not applied, the tested form may be a part): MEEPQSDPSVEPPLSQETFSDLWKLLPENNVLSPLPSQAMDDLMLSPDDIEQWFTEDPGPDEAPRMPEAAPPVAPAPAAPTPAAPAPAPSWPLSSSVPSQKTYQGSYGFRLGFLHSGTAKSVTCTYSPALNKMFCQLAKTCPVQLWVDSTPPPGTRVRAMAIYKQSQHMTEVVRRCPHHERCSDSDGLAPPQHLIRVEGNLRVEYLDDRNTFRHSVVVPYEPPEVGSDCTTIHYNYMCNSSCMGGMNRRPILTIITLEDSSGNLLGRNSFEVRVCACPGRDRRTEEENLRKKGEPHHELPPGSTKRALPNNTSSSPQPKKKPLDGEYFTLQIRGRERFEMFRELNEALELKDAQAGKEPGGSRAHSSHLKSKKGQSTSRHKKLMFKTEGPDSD
Procedure, shortened: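 MGC-803 cells on slides, 48 h after treatment, were washed in PBS and fixed in 4% paraformaldehyde. They were immunostained for AIF with primary antibody and a Cy3-conjugated secondary.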

MGC-803 [3] = assay: Cell cycle arrest in human MGC803 cells assessed as accumulation at G2/M phase at 1 uM after 48 hrs by propidium iodide staining-based FACS analysis relative to control; type: functional
MGC-803 [4] = assay: Cell cycle arrest in human MGC803 cells assessed as accumulation at G2/M phase at 10 uM after 48 hrs by propidium iodide staining-based FACS analysis relative to control; type: functional
HepG2 = assay: Cytotoxicity against human HepG2 cells assessed as cell viability after 48 hrs by MTT assay; type: functional, cell-based; conditions: HepG2, 48 h
Procedure, shortened: (§1)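 Cells were trypsinized, seeded in 96-well plates at 2 × 10³ cells/well and grown for 24 h. Medium was then replaced with compound solutions (in DMSO, range from 0.1) for 48 h, and viability was read by MTT. Cancer lines were grown in RPMI 1640 + 10% FCS. IC50 from 3 independent experiments, each in triplicate.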

[5] = tested on: Cellular tumor antigen p53 (Homo sapiens), P04637 [UNDEFINED MUTATION]; assay: Inhibition of P53 mutant in human MGC803 cells assessed as upregulation of Bim expression at 1 to 10 uM after 24 hrs by Western blot analysis; type: cell-based; conditions: MGC-803
[6] = tested on: Cellular tumor antigen p53 (Homo sapiens), P04637 [UNDEFINED MUTATION]; assay: Inhibition of P53 mutant phosphorylation at s392 in human MGC803 cells at 1 to 10 uM after 24 hrs by Western blot analysis; type: cell-based; conditions: MGC-803
Procedure, shortened: (§2)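 MGC-803 cells, 3 × 10⁵ per well of a 6-well plate, exposed to compound for 24 h. Cells were washed in ice-cold PBS and lysed in sample buffer, then run on SDS-PAGE and transferred to nitrocellulose. Blots were probed with primary antibodies and […] anti-rabbit IgG and developed by ECL.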

NCI-H460 = assay: Cytotoxicity against human NCI-H460 cells assessed as cell viability after 48 hrs by MTT assay; type: functional, cell-based; conditions: NCI-H460, 48 h; procedure, shortened: as §1
MGC-803 [7] = assay: Cell cycle arrest in human MGC803 cells assessed as accumulation at sub G1 phase at 10 uM after 48 hrs by propidium iodide staining-based FACS analysis relative to control; type: functional
[8] = tested on: Cellular tumor antigen p53 (Homo sapiens), P04637 [UNDEFINED MUTATION]; assay: Inhibition of P53 mutant in human MGC803 cells assessed as change in BAX expression at 1 to 10 uM after 24 hrs by Western blot analysis; type: cell-based; conditions: MGC-803
MGC-803 [9] = assay: Induction of apoptosis in human MGC803 cells assessed as chromatin fragmentation at 1 to 10 uM after 48 hrs by Hoechst 33258 staining-based fluorescence confocal microscopic analysis; type: functional, cell-based
Procedure, shortened: (§3)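 MGC-803 cells grown on glass slides and treated 48 h. They were then washed in PBS, fixed in 4% paraformaldehyde and permeabilized with 1% Triton X-100. After four washes, Hoechst 33258 ([…] final) was added in the last wash to stain nuclei.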

[10] = tested on: Cellular tumor antigen p53 (Homo sapiens), P04637 [UNDEFINED MUTATION]; assay: Inhibition of P53 mutant acetylation at k373 in human MGC803 cells at 1 to 10 uM after 24 hrs by Western blot analysis; type: cell-based; conditions: MGC-803; procedure, shortened: as §2
MGC-803 [11] = assay: Cytotoxicity against human MGC803 cells assessed as cell viability after 48 hrs by MTT assay; type: functional, cell-based; conditions: MGC-803, 48 h; procedure, shortened: as §1
MGC-803 [12] = assay: Cell cycle arrest in human MGC803 cells assessed as accumulation at S phase at 10 uM after 48 hrs by propidium iodide staining-based FACS analysis relative to control; type: functional
[13] = tested on: Cellular tumor antigen p53 (Homo sapiens), P04637 [UNDEFINED MUTATION]; assay: Inhibition of P53 mutant in human MGC803 cells assessed as decrease in p21 expression at 1 to 10 uM after 24 hrs by Western blot analysis; type: cell-based; conditions: MGC-803; procedure, shortened: as §2
MGC-803 [14] = assay: Cell cycle arrest in human MGC803 cells assessed as accumulation at G0/G1 phase at 10 uM after 48 hrs by propidium iodide staining-based FACS analysis relative to control; type: functional
MGC-803 [15] = assay: Cell cycle arrest in human MGC803 cells assessed as accumulation at G0/G1 phase at 1 uM after 48 hrs by propidium iodide staining-based FACS analysis relative to control; type: functional
MGC-803 [16] = assay: Cell cycle arrest in human MGC803 cells assessed as accumulation at S phase at 1 uM after 48 hrs by propidium iodide staining-based FACS analysis relative to control; type: functional
MGC-803 [17] = assay: Cell cycle arrest in human MGC803 cells assessed as accumulation at sub G1 phase at 1 uM after 48 hrs by propidium iodide staining-based FACS analysis relative to control; type: functional
[18] = Cytotoxicity against human WI38 cells expressing wild type p53 assessed as cell viability at 1 to 10 uM after 48 hrs by MTT assay; type: cell-based; conditions: wi-38, 48 h
Procedure, shortened: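 WI-38 normal lung fibroblasts, grown in DMEM + 10% FCS, seeded at 2 × 10³ cells/well in 96-well plates for 24 h. Then exposed to compound (in DMSO) for 48 h, with viability by MTT.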

MGC-803 [19] = assay: Induction of apoptosis in human MGC803 cells assessed as chromatin condensation at 1 to 10 uM after 48 hrs by Hoechst 33258 staining-based fluorescence confocal microscopic analysis; type: functional, cell-based; procedure, shortened: as §3
[20] = tested on: Cellular tumor antigen p53 (Homo sapiens), P04637 [UNDEFINED MUTATION]; assay: Inhibition of P53 mutant in human MGC803 cells assessed as upregulation of cdk2 activity at 1 to 10 uM after 24 hrs by Western blot analysis; conditions: MGC-803
A-375 = assay: Cytotoxicity against human A375 cells assessed as cell viability after 48 hrs by MTT assay; type: functional, cell-based; conditions: A-375, 48 h; procedure, shortened: as §1
MGC-803 [21] = assay: Cytotoxicity against human MGC803 cells assessed as cell size at 1 uM after 48 hrs by FACS analysis relative to control; type: functional
Procedure, shortened: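 Cells treated 48 h with DMSO or compound at […] as printed. Forward scatter (mean FSC-H) measured by FACS and given relative to control cells.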

[22] = tested on: Cellular tumor antigen p53 (Homo sapiens), P04637 [UNDEFINED MUTATION]; assay: Inhibition of P53 mutant in human MGC803 cells assessed as downregulation of Bcl-2 expression at 1 to 10 uM after 24 hrs by Western blot analysis; type: cell-based; conditions: MGC-803

- inhibition [2]: Active
- inhibition [5]: Active
- inhibition [6]: Active
- inhibition [8]: inactive
- inhibition [10]: Active
- inhibition [13]: Active
- inhibition [20]: Active
- inhibition [22]: Active
Compound: COc1cc2nc(/C=C/c3ccc(Cl)cc3)n(CCCN(C)C)c(=O)c2cc1OC
- Activity (MGC-803 [1]): 3.5%
- Activity (MGC-803 [3]): 14.1%
- Activity (MGC-803 [4]): 20.25%
- IC50 (HepG2): 6.96 µM
- IC50 (NCI-H460): 7.15 µM
- Activity (MGC-803 [7]): 30.4%
- Activity (MGC-803 [9]): Active
- IC50 (MGC-803 [11]): 3.18 µM
- Activity (MGC-803 [12]): 29.93%
- Activity (MGC-803 [14]): 19.42%
- Activity (MGC-803 [15]): 51.79%
- Activity (MGC-803 [16]): 29.22%
- Activity (MGC-803 [17]): 4.89%
- Activity [18]: Non-toxic
- Activity (MGC-803 [19]): Active
- IC50 (A-375): > 20 µM
- Activity (MGC-803 [21]): 59.4%

Reference: ChEMBL document CHEMBL3414503, “Distinct novel quinazolinone exhibits selective inhibition in MGC-803 cancer cells by dictating mutant p53 function” (Eur J Med Chem, 2015)
